Bioassay records from PubChem BioAssay.
Only some compounds are listed: those with a hit (about 3.9% of all), similar ones and a draw of the others.
STAT3 act = IL-6 driven STAT3 reporter potentiators, primary screen, U3A cells, luciferase, luminescence, MLSCN library | IL-6 STAT3-luciferase reporter; 100% = signal with IL-6 EC80 alone | activation (% of control), % at 5.6 µM | 0.91% of 190,000 active | AID 871, 2007;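 active means activation above the screen-wide mean of compound activation plus 3 SD, cut at about 130% in these data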;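 further: 0% = background luminescence of wells with medium and substrate only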
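Test system: STAT3-luciferase reporter U3A cells; Detection: reporter luminescence signal; Times: 1 h compound pre-exposure, 6 h IL-6 stimulation, 37 °C; Benchmarks: IL-6-only high control; Also added: IL-6 stimulus at 33 ng/mL final.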
APP 5'UTR act = activators of APP 5'UTR luciferase reporter, primary screen, SH-SY5Y cells; SH-SY5Y APP 5'UTR luciferase reporter, luminescence; zero percent = DMSO vehicle wells; AID 1276, 2008; 1% of 190,000 active; activation, % at 2 µM;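 active means activation above a set limit, based on mean plus 3 SD of controls, cut at about 140% in these data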
STAT1 act = STAT1 signaling activators, primary screen, cell-based, HTS, luciferase reporter; NIH 3T3 STAT1-luciferase reporter, IFN-gamma, luminescence; 100% = IFN-gamma alone, no compound; activation (% of control), % at 5.5 µM; 2.6% of 200,000 active; AID 932, 2007;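 active means activation above the screen-wide mean activation plus 3 SD, cut at about 130% in these data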;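 further: raw ratio to IFN-gamma control signal so 100% means no change and 0% no light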
NF-kB expr up = activators of NF-kB expression in neurons, primary screen, cell-based, HTS; human neuronal cells, NF-kB reporter expression; hits give high values; fold change at 12.5 µM; 1.6% of 190,000 active; AID 1239, 2008; in the data active means fold change above about 3.3
STAT1 inh = STAT1 signaling inhibitors, primary screen, cell-based, HTS, luciferase reporter | NIH 3T3 STAT1-luciferase reporter, IFN-gamma, luminescence | inhibition, % at 5.5 µM | 0.35% of 200,000 active | AID 920, 2007;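 active means inhibition above a set limit, the mean inhibition across all tested compounds plus 3 SD, cut at about 34% in these data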;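 further: 0% = IFN-gamma with DMSO and 100% = IFN-gamma with 300 µM nifuroxazide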
Pf gametocyte = late stage P. falciparum gametocyte viability inhibitors, primary screen, ATP luminescence, HTS; 0.065% of 150,000 active; P. falciparum stage V gametocytes, 24 h; AID 743093, 2013; inhibition, % at 10.9 µM;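 active means inhibition above the mean plus 3 SD of compounds within the control limits, set per campaign, cut at about 38% in these data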;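 further: 0% = DMSO wells and 100% = medium only without gametocytes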
STAT1 act conf = STAT1 signaling activators, confirmation, cell-based, HTS, luciferase reporter | NIH 3T3 STAT1-luciferase reporter, IFN-gamma potentiation, luminescence; 100% = IFN-gamma EC80 alone, no compound | 97% of 1,200 active | activation (% of control), % at 5.7 µM | AID 1262, 2008 | shares compounds with STAT1 act;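 active means activation above a set limit carried over from the earlier primary STAT1 screen, cut at about 140% in these data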;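 further: simple ratio to median IFN-gamma plus DMSO wells so 0% means no light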
NFkB act STAT1ct = NF-kB reporter activators, TNF-alpha stimulated, counter-screen for STAT1 activator project, cell-based, HEK293T, luciferase luminescence. shares compounds with STAT1 act. 100% = TNF-alpha with vehicle only. activation (% of control), % at 5.7 µM. 43% of 1,200 active;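 active means activation above the mean of solvent-only control wells plus 3 SD, set per campaign, cut at about 130% in these data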;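 further: TNF-alpha given at a submaximal dose yielding about 80% of full reporter signal; values are well signal over median control so 100% means no change and 0% no light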
STAT3 act 2 = STAT3 reporter activation by STAT1 hits, confirmation, counter-screen for STAT1 activator project, U3A cells, luciferase, luminescence | shares compounds with STAT1 act | IL-6; cells lack STAT1; 100 = IL-6 alone, no compound effect | activation (% of control), % at 5.7 µM | 46% of 1,200 active;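 active means activation above the solvent-only control well mean plus 3 SD, set per plate batch, cut at about 110% in these data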;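 further: 0% = no luminescence and 100% = median IL-6 plus DMSO wells; higher means more STAT3 reporter activation so hits are non-selective activators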
Active calls of the source: *; / = no result given.

SMILES	STAT3 act	APP 5'UTR act	STAT1 act	NF-kB expr up	STAT1 inh	Pf gametocyte	STAT1 act conf	NFkB act STAT1ct	STAT3 act 2
COc1ccc(N(/N=C2\Sc3ccccc3C2=O)C(C)=O)cc1	100.3	172.0*	151.3*	4.83*	-54.8	-2.0	191.4*	123.0	110.3
Cc1ccc(NC(=O)Nc2cnc3ccccc3c2)cc1	102.0	198.2*	181.0*	3	-90.0	-26.9	192.6*	128.8	111.4*
O=C(O)c1cc([N+](=O)[O-])cc2c1nnn2O	98.3	4.7	99.0	1.02	-0.4	/	/	/	/
CCOc1ccc(NC(=O)c2ccccc2NC(=O)c2cccnc2)cc1	/	/	/	/	/	2.1	/	/	/
COc1cc(OC)cc(-c2c(C#Cc3ccsc3)c3cc(-c4ccc5c(c4)OCO5)ccc3n2C)c1	/	/	/	/	/	13.8	/	/	/
CN1C(=O)/C(=C/C=C2\SCCN2C)SC1=S	79.0	173.5*	159.0*	4.37*	-62.7	/	224.3*	113.0	98.8
C/C(=N\Nc1nc2ccccc2s1)c1ccc(Br)s1	125.6	16.9	95.3	1.3	3.0	-0.9	/	/	/
Nc1c2c(=O)oc(-c3ccccc3)cc2nn1-c1ccccc1	105.4	149.7*	176.7*	3.33*	-87.3	-4.1	202.8*	132.1	108.6
Cc1ccc(Nc2nc(N)nc(CSc3nc(C)cc(C)n3)n2)cc1	103.3	5.6	106.5	0.78	-6.3	/	/	/	/
N/C(=N\OC(=O)COc1ccc(Cl)cc1Br)c1ccncc1	98.6	119.6	156.8*	5.82*	-62.8	/	198.3*	141.8*	121.8*
Cc1ccccc1-c1nn(-c2ccc(F)cc2F)cc1CNCCCN(C)C	104.6	3.1	101.3	0.96	-2.3	2.1	/	/	/
COc1ccc(C(=O)OCCCc2cc3ccccc3c(=O)o2)cc1	/	/	/	/	/	-40.1	/	/	/
COC(=O)c1ccc(/C=C(\C#N)c2ccccn2)cc1	104.1	147.9*	204.4*	6.98*	-114.0	-5.7	225.2*	158.4*	107.1
COc1ccc(Nc2nc(NCc3ccco3)nc(N/N=C/c3ccc(O)cc3)n2)cc1	97.2	5.0	96.9	0.39	3.4	1.6	/	/	/
O=C(NCc1ccccc1)c1c[nH]c2cc3c(cc2c1=O)OCCO3	115.4	88.7	177.6*	3.51*	-83.9	/	189.7*	140.3*	126.5*
CN(C)c1ccc(/C=N/NC(=O)c2ccco2)cc1	93.2	110.4	160.3*	5.56*	-67.4	-18.3	173.7*	114.2	105.4
CCCOC(=O)Nc1ccc(N2CCCCC2)cc1	75.1	95.1	154.5*	5.09*	-48.5	32.4	176.9*	114.6	100.5
CCN(CC)S(=O)(=O)c1ccc(C)c(N=C=S)c1	99.7	29.3	99.5	0.95	0.5	2.8	/	/	/
COc1ccc(-c2noc(-c3cccc(Cl)c3)n2)cc1OC	92.6	51.6	114.5	2.02	-16.0	-21.2	/	/	/
COc1ccc(-c2cn3cc(C)ccc3n2)cc1Br	80.5	164.5*	175.1*	6.76*	-84.3	-3.9	235.8*	103.5	86.1
COC(=O)c1ccc(-c2ccc(Cl)cc2)nc1C	94.9	179.0*	185.5*	5.94*	-96.7	/	240.8*	135.7*	111.0*
COC(=O)c1sc2nc3c(cc2c1N)CCCC3	89.4	164.4*	165.3*	8.23*	-70.1	-18.5	227.1*	148.1*	101.1
CC(=O)NC1C(=O)N=C(SC(C)C(=O)Nc2cccc(Cl)c2)NC1=O (stereo not given)	97.7	-6.5	104.2	1.81	-7.7	2.2	/	/	/
C#CCCc1cocc1/C=[N+](\[O-])c1ccc(C(=O)OCC)cc1	/	/	/	/	/	4.0	/	/	/
COc1ccc(-c2cc(C(=O)O)c(C)o2)cc1OC	69.7	98.7	152.0*	2.42	-56.2	9.3	217.6*	79.4	111.7*
SMILES	STAT3 act	APP 5'UTR act	STAT1 act	NF-kB expr up	STAT1 inh	Pf gametocyte	STAT1 act conf	NFkB act STAT1ct	STAT3 act 2
O=C(NCCCn1cccn1)c1cc(COc2ccc(F)cc2Cl)on1	101.3	21.8	109.1	1.5	-12.1	/	/	/	/
CCOc1ccc2nc(N3CCCCCC3)sc2c1	76.0	194.2*	191.1*	7.16*	-98.0	/	246.3*	144.3*	105.6
CN(CCCC(=O)NCCc1ccccc1)S(=O)(=O)c1ccc([N+](=O)[O-])cc1	/	/	/	/	/	17.6	/	/	/
O=C(Cc1ccccc1F)Nc1ccc(SC(F)F)cc1	110.3	152.8*	162.3*	5.31*	-70.5	-24.4	169.4*	127.8	127.2*
N/C(=N\OC(=O)c1cccs1)c1ccccc1	106.2	82.8	156.1*	1.89	-63.0	7.3	161.5*	129.2	104.9
O=C(O)c1ccc(NCc2nc3ccccc3n2Cc2ccccc2)cc1	/	/	/	/	/	4.7	/	/	/
COCCNC(=O)C(Cc1c[nH]c2ccccc12)NC(=O)OCc1ccccc1 (stereo not given)	/	/	/	/	/	16.3	/	/	/
COc1cccc(NC(=S)/C(=C(\[O-])c2cc(C)n(-c3ccccc3F)c2C)[n+]2ccc(N(C)C)cc2)c1	96.8	25.8	70.3	0.57	30.9	/	/	/	/
O=C1NC(c2ccc(Br)cc2)Nc2sc3c(c21)CCC3 (stereo not given)	93.5	19.1	103.4	1.41	-3.7	-25.7	/	/	/
COc1cccc(NC(=O)NCCC2=CCCCC2)c1	123.3	75.4	124.2	1.83	-27.3	-4.7	/	/	/
CN(C(=O)CO/N=C/c1ccc(OC(F)F)cc1)C1CCS(=O)(=O)C1 (stereo not given)	105.2	1.6	97.3	1.23	1.0	-11.6	/	/	/
O=C(/C=C/Nc1ccccc1F)c1ccc(Br)cc1	81.1	224.2*	182.2*	8.75*	-92.2	5.5	238.7*	111.0	107.0
CS(=O)(=O)c1cnc2c(-c3ccsc3)cnn2c1N	92.3	108.9	157.3*	2.64	-64.8	-10.9	171.2*	121.3	111.3*
CC1CCc2nc(/C(C#N)=C/c3cccnc3)sc2C1 (stereo not given)	102.8	168.5*	219.5*	2.1	-135.2	20.4	286.1*	146.0*	113.0*
Clc1cc(Cl)cc(C2=NC(Cc3ccccc3)CO2)c1 (stereo not given)	/	/	/	/	/	-18.5	/	/	/
C/C(=N\N=C\c1ccc(N(C)C)cc1)c1cccc([N+](=O)[O-])c1	81.7	26.9	124.6	2.2	-27.2	/	/	/	/
COc1ccc(-c2cc(C)nc3c(-c4ccccc4)cnn23)cc1	59.0	168.5*	166.7*	/	-71.9	-12.1	265.9*	125.0	110.4
